Columns and labels:
Format in all cases: functional
Mus musculus = species: Mus musculus; assay: Antagonistic activity against tetrabenazine-induced ptosis in mice.
Method in brief: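 Mice dosed intraperitoneally; the result is reported as the ED50 in μmol/kg with a range in parentheses. Test compounds are racemates of >95% isomeric purity by TLC.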

[1] = target: Norepinephrine transporter (Rattus norvegicus, UniProt Q9WTR4); assay: Inhibition of noradrenaline uptake in rat synaptosomal fraction
Method in brief: (§1)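 Synaptosomal uptake of DA, NE or 5-HT measured. The IC50 is in nM and is the mean of at least two determinations, each using five test concentrations in triplicate.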

[2] = target: Sodium-dependent dopamine transporter (Rattus norvegicus, UniProt P23977); assay: Inhibition of dopamine uptake in rat synaptosomal fraction
[3] = target: Sodium-dependent serotonin transporter (Rattus norvegicus, UniProt P31652); assay: Inhibition of 5-HT uptake in rat synaptosomal fraction; method in brief: as §1
Sodium-dependent serotonin transporter, sequence (P31652 whole entry): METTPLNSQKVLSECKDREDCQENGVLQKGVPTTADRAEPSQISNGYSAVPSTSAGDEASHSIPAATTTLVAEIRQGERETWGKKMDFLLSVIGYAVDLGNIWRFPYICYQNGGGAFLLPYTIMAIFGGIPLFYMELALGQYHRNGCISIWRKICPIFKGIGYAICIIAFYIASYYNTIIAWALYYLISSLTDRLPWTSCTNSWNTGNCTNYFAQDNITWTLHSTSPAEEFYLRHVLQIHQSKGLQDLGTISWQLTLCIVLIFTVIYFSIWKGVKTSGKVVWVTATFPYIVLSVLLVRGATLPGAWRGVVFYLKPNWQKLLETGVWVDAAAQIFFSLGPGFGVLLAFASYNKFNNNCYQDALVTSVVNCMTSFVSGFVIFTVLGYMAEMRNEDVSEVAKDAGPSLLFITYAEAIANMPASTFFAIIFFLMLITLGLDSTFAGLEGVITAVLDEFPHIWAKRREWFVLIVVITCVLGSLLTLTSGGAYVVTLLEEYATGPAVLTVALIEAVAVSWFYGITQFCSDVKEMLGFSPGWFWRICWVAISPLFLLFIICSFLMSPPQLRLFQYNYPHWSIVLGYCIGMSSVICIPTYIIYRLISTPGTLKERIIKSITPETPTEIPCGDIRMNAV

Norepinephrine transporter, sequence (Q9WTR4 whole entry): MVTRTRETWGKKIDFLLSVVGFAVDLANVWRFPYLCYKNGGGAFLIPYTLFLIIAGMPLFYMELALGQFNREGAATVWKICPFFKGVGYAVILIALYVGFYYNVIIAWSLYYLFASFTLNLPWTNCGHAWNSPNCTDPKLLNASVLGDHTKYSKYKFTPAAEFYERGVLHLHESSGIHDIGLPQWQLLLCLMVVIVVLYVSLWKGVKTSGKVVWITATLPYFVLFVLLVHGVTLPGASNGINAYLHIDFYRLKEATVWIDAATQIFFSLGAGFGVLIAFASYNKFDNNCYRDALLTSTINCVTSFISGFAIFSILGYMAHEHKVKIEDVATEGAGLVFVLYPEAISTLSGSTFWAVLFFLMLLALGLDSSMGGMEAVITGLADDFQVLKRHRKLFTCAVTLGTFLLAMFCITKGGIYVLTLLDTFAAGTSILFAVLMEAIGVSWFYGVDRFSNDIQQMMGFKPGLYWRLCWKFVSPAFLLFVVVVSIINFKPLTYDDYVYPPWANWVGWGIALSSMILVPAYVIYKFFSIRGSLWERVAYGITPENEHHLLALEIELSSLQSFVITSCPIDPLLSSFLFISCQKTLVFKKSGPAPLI
Sodium-dependent dopamine transporter, sequence (P23977 whole entry): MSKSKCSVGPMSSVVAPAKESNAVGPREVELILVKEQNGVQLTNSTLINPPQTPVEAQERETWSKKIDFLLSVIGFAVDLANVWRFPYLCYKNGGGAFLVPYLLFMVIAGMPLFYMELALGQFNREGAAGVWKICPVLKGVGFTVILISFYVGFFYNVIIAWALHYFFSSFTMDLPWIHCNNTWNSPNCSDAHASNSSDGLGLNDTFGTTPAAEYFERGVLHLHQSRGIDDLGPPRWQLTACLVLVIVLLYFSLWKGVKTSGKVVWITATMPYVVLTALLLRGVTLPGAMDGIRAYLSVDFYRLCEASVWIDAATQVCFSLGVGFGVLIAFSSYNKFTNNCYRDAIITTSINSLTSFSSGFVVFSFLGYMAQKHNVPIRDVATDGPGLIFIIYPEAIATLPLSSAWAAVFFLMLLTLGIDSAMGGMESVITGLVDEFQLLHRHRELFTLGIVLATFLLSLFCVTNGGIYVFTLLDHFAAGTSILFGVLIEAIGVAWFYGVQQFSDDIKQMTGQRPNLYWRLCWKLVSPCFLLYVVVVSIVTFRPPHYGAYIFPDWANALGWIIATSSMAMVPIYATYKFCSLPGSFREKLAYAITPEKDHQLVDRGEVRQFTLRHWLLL

SMILES | ED50 (Mus musculus) | IC50 [1] | IC50 [2] | IC50 [3] | ED50 (Mus musculus; Mus musculus, read-out: ED50)
CN(C)C1CC(c2ccc(F)cc2)c2ccc(F)cc21 (centres undefined) | >147 µmol/kg | 90 nM | – | – | –
CN(C)C1CC(c2ccc(Cl)c(Cl)c2)c2ccccc21 (centres undefined) | – | 24 nM | 28 nM | 0.64 nM | –
CNC1CC(c2ccc(Cl)cc2)c2ccccc21 (centres undefined) | >155 µmol/kg | 0.51 nM | 5.6 nM | 4 nM | –
CN(C)C1CC(c2ccc(F)c(F)c2)c2ccccc21 (centres undefined) [listing 1 of 2 here] | 13 µmol/kg | 29 nM | 180 nM | 1.3 nM | –
CN(C)C1CC(c2ccc(F)c(F)c2)c2ccccc21 (centres undefined) [listing 2 of 2 here] | – | 62 nM | 250 nM | 20 nM | 7.1 µmol/kg
CNC1CC(c2ccc(Cl)cc2)c2ccccc21.Cl (centres undefined) | 376 µmol/kg | 24 nM | 120 nM | 0.65 nM | –
CN(C)C1CC(c2ccc(F)cc2)c2ccc(F)cc21.Cl (centres undefined) | 28 µmol/kg | 350 nM | 620 nM | 18 nM | –
CN1CCN(C2CC(c3ccc(Cl)c(Cl)c3)c3ccccc32)CC1 (single isomer, unassigned; (+)-101) | >91 µmol/kg | – | 340 nM | – | –
CN(C)C1CC(c2ccccc2)c2ccccc21.Cl (stereo in doubt; 31) | 17 µmol/kg | 130 nM | 600 nM | 150 nM | –
CNC1CC(c2ccc(F)cc2)c2ccccc21.Cl (stereo in doubt; 32) | 19 µmol/kg | 2.9 nM | – | 76 nM | –
CN(C)C1CC(c2ccc(F)cc2)c2ccccc21.Cl (stereo in doubt; 33) | 7.8 µmol/kg | 100 nM | 320 nM | 33 nM | –
CN(C)C1CC(c2ccc(Cl)cc2)c2ccccc21 (stereo in doubt; 35) | 56 µmol/kg | 23 nM | 140 nM | 0.64 nM | –
CNC1CC(c2ccc(Br)cc2)c2ccccc21 (stereo in doubt; 36) | – | 0.3 nM | 2.5 nM | 0.28 nM | 47 µmol/kg
CN(C)C1CC(c2ccc(Br)cc2)c2ccccc21 (stereo in doubt; 37) | 9.8 µmol/kg | 28 nM | 54 nM | 0.04 nM | –
CN(C)C1CC(c2ccccc2)c2ccccc21.Cl (stereo in doubt; 59) | >143 µmol/kg | 41 nM | – | – | –
CNC1CC(c2ccc(F)cc2)c2ccccc21.Cl (stereo in doubt; 60) | 79 µmol/kg | 120 nM | – | 21 nM | –
CN(C)C1CC(c2ccc(F)cc2)c2ccccc21.Cl (stereo in doubt; 61) | 24 µmol/kg | 24 nM | – | 6.2 nM | –
CN(C)C1CC(c2ccc(Cl)cc2Cl)c2ccccc21 (stereo in doubt; 75) | – | 34 nM | – | – | 23 µmol/kg
CN(C)C1CC(c2ccc(Cl)c(Cl)c2)c2ccc(F)cc21 (stereo in doubt; 77) | – | 3.7 nM | 31 nM | 2.5 nM | –
CN(C)C1CC(c2ccc(F)cc2)c2ccc(C(F)(F)F)cc21.Cl (stereo in doubt; 82) | >111 µmol/kg | 350 nM | – | – | –
CCNC1CC(c2ccc(Cl)c(Cl)c2)c2ccccc21.Cl (stereo in doubt; 83) | – | 0.32 nM | 1.5 nM | 2.3 nM | –
CCNC1CC(c2ccc(Cl)c(Cl)c2)c2ccccc21.Cl (stereo in doubt; 84) | – | 49 nM | – | 1.6 nM | –
CCN(CC)C1CC(c2ccc(Cl)c(Cl)c2)c2ccccc21.Cl (stereo in doubt; 86) | >108 µmol/kg | 13 nM | – | – | –
CCCN(CCC)C1CC(c2ccc(Cl)c(Cl)c2)c2ccccc21.Cl (stereo in doubt; 90) | >100 µmol/kg | – | 180 nM | – | –
Clc1ccc(C2CC(N3CCCC3)c3ccccc32)cc1Cl (stereo in doubt; 97) | – | – | 320 nM | – | > 108 µmol/kg
Clc1ccc(C2CC(N3CCCC3)c3ccccc32)cc1Cl (stereo in doubt; 98) | – | 27 nM | 32 nM | 3.1 nM | –
